The source of these data is ChEMBL document CHEMBL2321678, “Incorporation of non-natural amino acids improves cell permeability and potency of specific inhibitors of proteasome trypsin-like sites” (J Med Chem, 2013).

Assay [1] is described as follows: Inhibition of caspase-like activity of rabbit 26s proteasome beta 1 subunit assessed as hydrolysis of Acn-LPnLD-amc fluorogenic substrate preincubated for 30 mins followed by substrate addition measured for 30 mins by fluorescence plate reader analysis. On the set-up: species or system Oryctolagus cuniculus. A digest of the protocol: (§1)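 Purified rabbit-muscle 26S proteasome (final 3 µg/mL) preincubated 30 min with a range of inhibitor concentrations. Slopes expressed as % of mock; IC50 by four-parameter least-squares fit.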

A short description of assay [2]: Inhibition of trypsin-like activity of rabbit 26s proteasome beta 2 subunit assessed as hydrolysis of Ac-RLR-amc fluorogenic substrate preincubated for 30 mins followed by substrate addition measured for 30 mins by fluorescence plate reader analysis. On the set-up: species or system Oryctolagus cuniculus. The method, boiled down: as §1
For assay [3], the target named is Proteasome Macropain subunit (Homo sapiens) (UniProt P49721). The assay can be described thus: Selectivity ratio of IC50 for trypsin-like activity of proteasome in human RPMI-8226 cells to IC50 for trypsin-like activity of proteasome in human NCI-H929 cells. In kind it is cell-based.
Chain of Proteasome Macropain subunit (Homo sapiens) (P49721 whole entry): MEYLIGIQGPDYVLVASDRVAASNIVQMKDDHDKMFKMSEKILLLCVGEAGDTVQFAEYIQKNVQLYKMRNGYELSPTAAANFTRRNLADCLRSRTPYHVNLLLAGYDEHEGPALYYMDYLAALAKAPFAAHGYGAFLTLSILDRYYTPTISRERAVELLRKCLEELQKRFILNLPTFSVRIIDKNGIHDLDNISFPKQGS
The nature of assay [4]: Inhibition of chymotrypsin-like activity of rabbit 26s proteasome beta 5 subunit assessed as hydrolysis of Suc-LLVY-amc fluorogenic substrate preincubated for 30 mins followed by substrate addition measured for 30 mins by fluorescence plate reader analysis. On the set-up: species or system Oryctolagus cuniculus. A digest of the protocol:
as §1

The target of assay [5] is T1, Proteasome Macropain subunit MB1 (Homo sapiens, UniProt P28074).
T1 sequence (P28074 whole entry): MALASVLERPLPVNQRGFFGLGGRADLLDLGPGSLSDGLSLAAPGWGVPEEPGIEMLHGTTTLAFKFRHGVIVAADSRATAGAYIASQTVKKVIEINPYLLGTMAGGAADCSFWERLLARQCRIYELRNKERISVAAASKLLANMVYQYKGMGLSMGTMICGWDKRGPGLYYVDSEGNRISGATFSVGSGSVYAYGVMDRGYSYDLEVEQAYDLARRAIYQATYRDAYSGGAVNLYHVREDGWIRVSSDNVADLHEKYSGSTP
The assay can be described thus: Inhibition of chymotrypsin-like activity of proteasome in human NCI-H929 cells after 6 hrs by proteasomeGlo assay. In kind it is cell-based. A digest of the protocol:
(§2)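 Cells then pelleted, resuspended in PBS and mixed with site-specific luminogenic substrates in lysis/assay buffer. Mixing 3 min, then 17 min in the dark before luminescence, triplicate per substrate/point. Activity as % of mock; IC50 from a four-parameter nonlinear fit.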

The species named for assay [6] is Oryctolagus cuniculus. Briefly: Selectivity ratio of IC50 for chymotrypsin-like activity of rabbit 26s proteasome beta 5 subunit to IC50 for trypsin-like activity of rabbit 26s proteasome beta 2 subunit. The method, boiled down:
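Purified rabbit-muscle 26S proteasome (final 3 µg/mL) preincubated 30 min with a range of inhibitor concentrations. […] Amc release read continuously for 30 min (ex 380/em 460 nm). Slopes expressed as % of mock; IC50 by four-parameter least-squares fit.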

The target in assay [7] is T1, Proteasome Macropain subunit MB1. The assay can be described thus: Inhibition of chymotrypsin-like activity of proteasome in human RPMI-8226 cells after 6 hrs by proteasomeGlo assay. The assay is classed as cell-based. A digest of the protocol:
as §2

The test system of assay [8] is NCI-H929. The assay can be described thus: Inhibition of cathepsin in human NCI-H929 cells assessed as hydrolysis of Z-FR-amc fluorogenic substrate after 6 hrs. In kind it is cell-based. A digest of the protocol: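 NCI-H929 cells treated 6 h, washed and permeabilized on ice with 0.05% digitonin in Tris pH 7.5 sucrose buffer. Cytosol removed by centrifugation, then the pellet lysed in Bis-Tris pH 5.5/CHAPS buffer. Protein-normalized extract added to 40 µM Z-FR-amc in phosphate pH 6.0, EDTA, DTT. Fluorescence read continuously for 30 min; rate from slopes.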

A short description of assay [9]: Inhibition of chymotrypsin-like activity of yeast 20s proteasome beta 5 subunit assessed as hydrolysis of Suc-LLVY-amc fluorogenic substrate after 15 mins by fluorescence spectrophotometry. On the set-up: species or system Saccharomyces cerevisiae.

Calls of active or inactive are those of the source. The rule behind the calls is not given here.

What is called IC50 is the concentration that inhibits the measured activity by half. For `Cc1c(O)cccc1C(=O)N[C@H](C(=O)N[C@@H](CO)C(=O)N[C@@H](CCCNC(=N)N)C(=O)[C@@]1(C)CO1)C(C)C`, the half-maximal inhibitory concentration (IC50) in assay [1] was 80 µM; in [2] it was 0.3 µM; in assay [4], 80 µM; in assay [5] it was greater than 30 µM; in assay [7], greater than 30 µM. In addition, the Ratio IC50 stood at 25 in assay [3] and 267 in assay [6].

Consider `Cc1c(O)cccc1C(=O)N[C@H](C(=O)N[C@@H](CO)C(=O)N[C@H](/C=C/S(C)(=O)=O)Cc1ccc(CN)cc1)C(C)C`, for which the IC50 in assay [1] was found to be 21 µM; in [9] it was 19.3 µM. For the same compound, in assay [8], the inhibition result is “inactive”.
